Published values from different studies.
Protocols differ between the studies behind these lines.
ANKK1: Ankyrin repeat and protein kinase domain-containing protein 1 (ANKK1, Homo sapiens, UniProt Q8NFD2)
SP140: SP140 (Homo sapiens, UniProt Q13342)

CC(C)(C)c1nc(-c2cccc(NS(=O)(=O)c3c(F)cccc3F)c2F)c(-c2ccnc(N)n2)s1  remaining activity (Cyclin-dependent kinase 1, with cyclin E1 (CDK1, Homo sapiens, UniProt P06493); enzyme activity, inhibitor, radiometric; 1 µM): 57%
Oc1c(Br)cc(Oc2ccc(Br)cc2Br)cc1Br  Km (Sulfotransferase 1E1 (SULT1E1, Homo sapiens, UniProt P49888); enzyme activity, substrate): 4.23 µM
OCc1cc(C(O)CNCCCCCCOCCCCc2ccccc2)ccc1O (stereo not shown)  inhibition (C-X-C chemokine receptor type 4 (CXCR4, Homo sapiens, UniProt P61073); calcium signal, antagonist; U87.CD4.CXCR4; 0.8 µM): 9%
CC(C)(O)[C@H]1CC[C@H](Nc2ccc3ncc(-c4cccc(C(F)(F)F)c4)n3n2)CC1  remaining activity (Cyclin-dependent kinase 1, with cyclin E (CDK1, Homo sapiens, UniProt P06493); enzyme activity, inhibitor; 1 µM): 107%
CC(C)(C)c1nc2c(s1)c1nc(N)ncc1c1ccc(NS(=O)(=O)c3c(F)cccc3F)c(F)c12  remaining activity (Cyclin-dependent kinase 1, with cyclin A2 (CDK1, Homo sapiens, UniProt P06493); enzyme activity, inhibitor, radiometric; 1 µM): 100%
Nc1ncnc2occ(-c3ccc(NC(=O)Nc4cc(C(F)(F)F)ccc4F)cc3)c12  remaining signal (ANKK1; cell-free assay; 20 µM): 3.6%
Cc1ccc(C(=O)Nc2ccc(CN3CCN(C)CC3)c(C(F)(F)F)c2)cc1C#Cc1cnc2cccnn12  remaining signal (ANKK1; cell-free assay; 23.5 nM): 56%
Cc1cc2c(cc1N1C(=O)c3cccc4c(Cl)ccc(c34)C1=O)n(C)c(=O)n2C  ΔTm (SP140; thermal stability, DSF; 10 µM): -0.9 °C
CCCOc1ccc(OC)c(F)c1C(=O)c1ccc(C(=O)N[C@@H]2CNC[C@H]2NC(=O)c2ccc3[nH]ncc3c2)cc1  remaining activity (Serine/threonine-protein kinase Sgk2 (SGK2, Homo sapiens, UniProt Q9HBY8); enzyme activity, inhibitor; 0.5 µM): 16%
Oc1ccc(-c2nc(-c3ccncc3)c(-c3ccc(F)cc3)[nH]2)cc1  ΔTm (SP140; thermal stability, DSF; 10 µM): 0.36 °C
Cc1ccc(S(=O)(=O)Nc2ccc(-n3nc(C(F)(F)F)cc3C(F)(F)F)cc2)cc1  remaining activity (Calcium release-activated calcium channel protein 1 (Rattus norvegicus, UniProt Q5M848); ion current, inhibitor, patch clamp; RBL-2H3; 3 µM): 60%
CN(C)C1CCN(CC#Cc2nn(C3CCCC3)c3nc(NCc4ccccc4)ncc23)C1 (stereo not shown)  inhibition (Proto-oncogene tyrosine-protein kinase Src (SRC, Homo sapiens, UniProt P12931); enzyme activity, inhibitor, FRET; 0.1 µM): -1%
Cc1cnc(Nc2ccc(OCCN3CCCC3)cc2)nc1Nc1cccc(S(=O)(=O)NC(C)(C)C)c1  ΔTm (SP140; thermal stability, DSF; 10 µM): -0.01 °C
